Key:
Rattus norvegicus [1] = species on record: Rattus norvegicus; test: (§1) Tissue to blood ratio 10 min after injection of compound & Estradiol; format: functional
Method in brief: (§2)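 Immature female Fisher rats, about 50 g. […] Rats were killed at 10 min and tissue and blood radioactivity counted. Results are tissue-to-blood ratios, mean ± SD of five rats, compared between paired animals by paired Student's t test (p < 0.05 significant).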

Rattus norvegicus [2] = test: In vivo ovaries distribution of [11C]-labeled compound in Fisher rat 10 min after injection via caudal vein.; format: ADME, organism-based, Female gonad; details: iv
Method in brief: (§3)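 Immature female Fisher rats, 3-4 weeks old, about 50 g. Tracer was HPLC-purified, dried, redissolved in ethanol and diluted in saline. […] Animals were killed by cardiac puncture at 10 min and tissues counted. Values are % injected dose/g normalized to 100 g body weight, mean ± SD of five rats. Rats were paired (with/without carrier) and compared by paired Student's t test.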

Rattus norvegicus [3] = species on record: Rattus norvegicus; test: as §1; format: functional; method in brief: as §2; remark: listed apart in the source
Rattus norvegicus [4] = test: In vivo lung distribution of [11C]-labeled compound in Fisher rat 10 min after injection via caudal vein along with 18 ug of unlabeled estradiol.; format: ADME, organism-based; details: iv; method in brief: as §3
Rattus norvegicus [5] = test: In vivo adrenals distribution of [11C]-labeled compound in Fisher rat 10 min after injection via caudal vein.; format: ADME, organism-based, Adrenal gland; details: iv; method in brief: as §3
Rattus norvegicus [6] = test: In vivo blood distribution of [11C]-labeled compound in Fisher rat 10 min after injection via caudal vein.; format: ADME, organism-based; details: iv; method in brief: as §3
Rattus norvegicus [7] = test: In vivo uterus distribution of [11C]-labeled compound in Fisher rat 10 min after injection via caudal vein along with 18 ug of unlabeled estradiol.; format: ADME, organism-based; details: iv; method in brief: as §3
Rattus norvegicus [8] = test: In vivo spleen distribution of [11C]-labeled compound in Fisher rat 10 min after injection via caudal vein along with 18 ug of unlabeled estradiol.; format: ADME, organism-based; details: iv; method in brief: as §3
Rattus norvegicus [9] = species on record: Rattus norvegicus; test: (§4) Tissue to blood ratio 10 min after injection of compound; format: functional; method in brief: as §2
Rattus norvegicus [10] = test: In vivo muscle distribution of [11C]-labeled compound in Fisher rat 10 min after injection via caudal vein along with 18 ug of unlabeled estradiol.; format: ADME, organism-based, Muscle tissue; details: iv; method in brief: as §3
Rattus norvegicus [11] = test: In vivo lung distribution of [11C]-labeled compound in Fisher rat 10 min after injection via caudal vein.; format: ADME, organism-based; details: iv; method in brief: as §3
Rattus norvegicus [12] = test: In vivo kidneys distribution of [11C]-labeled compound in Fisher rat 10 min after injection via caudal vein along with 18 ug of unlabeled estradiol.; format: ADME, organism-based, Kidney; details: iv; method in brief: as §3
Rattus norvegicus [13] = species on record: Rattus norvegicus; test: as §4; format: functional; method in brief: as §2; remark: listed apart in the source
Rattus norvegicus [14] = test: In vivo blood distribution of [11C]-labeled compound in Fisher rat 10 min after injection via caudal vein along with 18 ug of unlabeled estradiol.; format: ADME, organism-based; details: iv; method in brief: as §3
Rattus norvegicus [15] = test: In vivo uterus distribution of [11C]-labeled compound in Fisher rat 10 min after injection via caudal vein.; format: ADME, organism-based; details: iv; method in brief: as §3
Rattus norvegicus [16] = species on record: Rattus norvegicus; test: as §1; format: functional; method in brief: as §2; remark: listed apart in the source
Rattus norvegicus [17] = species on record: Rattus norvegicus; test: as §4; format: functional; method in brief: as §2; remark: listed apart in the source
Rattus norvegicus [18] = species on record: Rattus norvegicus; test: as §1; format: functional; method in brief: as §2; remark: listed apart in the source
Rattus norvegicus [19] = test: In vivo liver distribution of [11C]-labeled compound in Fisher rat 10 min after injection via caudal vein.; format: ADME, organism-based; details: iv; method in brief: as §3
Rattus norvegicus [20] = species on record: Rattus norvegicus; test: as §4; format: functional; method in brief: as §2; remark: listed apart in the source
Rattus norvegicus [21] = species on record: Rattus norvegicus; test: as §1; format: functional; method in brief: as §2; remark: listed apart in the source
Rattus norvegicus [22] = test: In vivo muscle distribution of [11C]-labeled compound in Fisher rat 10 min after injection via caudal vein.; format: ADME, organism-based, Muscle tissue; details: iv; method in brief: as §3
Rattus norvegicus [23] = species on record: Rattus norvegicus; test: as §1; format: functional; method in brief: as §2; remark: listed apart in the source
Rattus norvegicus [24] = species on record: Rattus norvegicus; test: as §4; format: functional; method in brief: as §2; remark: listed apart in the source
Rattus norvegicus [25] = test: In vivo spleen distribution of [11C]-labeled compound in Fisher rat 10 min after injection via caudal vein.; format: ADME, organism-based; details: iv; method in brief: as §3
Rattus norvegicus [26] = test: In vivo adrenals distribution of [11C]-labeled compound in Fisher rat 10 min after injection via caudal vein along with 18 ug of unlabeled estradiol.; format: ADME, organism-based, Adrenal gland; details: iv; method in brief: as §3
Rattus norvegicus [27] = species on record: Rattus norvegicus; test: as §1; format: functional; method in brief: as §2; remark: listed apart in the source
Rattus norvegicus [28] = test: In vivo ovaries distribution of [11C]-labeled compound in Fisher rat 10 min after injection via caudal vein along with 18 ug of unlabeled estradiol.; format: ADME, organism-based, Female gonad; details: iv; method in brief: as §3
Rattus norvegicus [29] = species on record: Rattus norvegicus; test: as §1; format: functional; method in brief: as §2; remark: listed apart in the source
Rattus norvegicus [30] = species on record: Rattus norvegicus; test: as §4; format: functional; method in brief: as §2; remark: listed apart in the source
Rattus norvegicus [31] = species on record: Rattus norvegicus; test: as §4; format: functional; method in brief: as §2; remark: listed apart in the source
Rattus norvegicus [32] = test: In vivo kidneys distribution of [11C]-labeled compound in Fisher rat 10 min after injection via caudal vein.; format: ADME, organism-based, Kidney; details: iv; method in brief: as §3
Rattus norvegicus [33] = species on record: Rattus norvegicus; test: as §4; format: functional; method in brief: as §2; remark: listed apart in the source
Rattus norvegicus [34] = test: In vivo liver distribution of [11C]-labeled compound in Fisher rat 10 min after injection via caudal vein along with 18 ug of unlabeled estradiol.; format: ADME, organism-based; details: iv; method in brief: as §3
Rattus norvegicus [35] = species on record: Rattus norvegicus; test: as §1; format: functional; method in brief: as §2; remark: listed apart in the source
Rattus norvegicus [36] = species on record: Rattus norvegicus; test: as §4; format: functional; method in brief: as §2; remark: listed apart in the source
Rattus norvegicus [37] = species on record: Rattus norvegicus; test: as §1; format: functional; method in brief: as §2; remark: listed apart in the source
Rattus norvegicus [38] = species on record: Rattus norvegicus; test: as §4; format: functional; method in brief: as §2; remark: listed apart in the source
Rattus norvegicus [39] = species on record: Rattus norvegicus; test: as §4; format: functional; method in brief: as §2; remark: listed apart in the source
Rattus norvegicus [40] = species on record: Rattus norvegicus; test: as §1; format: functional; method in brief: as §2; remark: listed apart in the source
Rattus norvegicus [41] = species on record: Rattus norvegicus; test: as §4; format: functional; method in brief: as §2; remark: listed apart in the source
Rattus norvegicus [42] = species on record: Rattus norvegicus; test: as §4; format: functional; method in brief: as §2; remark: listed apart in the source
Rattus norvegicus [43] = species on record: Rattus norvegicus; test: as §1; format: functional; method in brief: as §2; remark: listed apart in the source
Rattus norvegicus [44] = species on record: Rattus norvegicus; test: as §1; format: functional; method in brief: as §2; remark: listed apart in the source
Rattus norvegicus [45] = species on record: Rattus norvegicus; test: as §1; format: functional; method in brief: as §2; remark: listed apart in the source
Rattus norvegicus [46] = species on record: Rattus norvegicus; test: as §4; format: functional; method in brief: as §2; remark: listed apart in the source
Rattus norvegicus [47] = species on record: Rattus norvegicus; test: as §4; format: functional; method in brief: as §2; remark: listed apart in the source
Rattus norvegicus [48] = species on record: Rattus norvegicus; test: as §1; format: functional; method in brief: as §2; remark: listed apart in the source

SMILES | Injected dose/g (Rattus norvegicus [2]) [%] | Injected dose/g (Rattus norvegicus [4]) [%] | Injected dose/g (Rattus norvegicus [5]) [%] | Injected dose/g (Rattus norvegicus [6]) [%] | Injected dose/g (Rattus norvegicus [7]) [%] | Injected dose/g (Rattus norvegicus [8]) [%] | Injected dose/g (Rattus norvegicus [10]) [%] | Injected dose/g (Rattus norvegicus [11]) [%] | Injected dose/g (Rattus norvegicus [12]) [%] | Injected dose/g (Rattus norvegicus [14]) [%] | Injected dose/g (Rattus norvegicus [15]) [%] | Injected dose/g (Rattus norvegicus [19]) [%] | Injected dose/g (Rattus norvegicus [22]) [%] | Injected dose/g (Rattus norvegicus [25]) [%] | Injected dose/g (Rattus norvegicus [26]) [%] | Injected dose/g (Rattus norvegicus [28]) [%] | Injected dose/g (Rattus norvegicus [32]) [%] | Injected dose/g (Rattus norvegicus [34]) [%] | other results
CCOC(=O)NCCOc1ccc(C(CC)C(CC)c2ccc(O)cc2)cc1 (stereo not drawn) | 2.5 | 2.1 | 6.5 | 0.81 | 6.2 | 1.6 | 1.3 | 2.1 | 5.1 | 1.3 | 5 | 8.5 | 1.1 | 2.4 | 5.3 | 3.5 | 2.9 | 7.8 | Tissue/Blood ratio (Rattus norvegicus [1]): 1.9; Tissue/Blood ratio (Rattus norvegicus [3]): 3.1; Tissue/Blood ratio (Rattus norvegicus [9]): 3; Tissue/Blood ratio (Rattus norvegicus [13]): 6.3; Tissue/Blood ratio (Rattus norvegicus [16]): 2.8; Tissue/Blood ratio (Rattus norvegicus [17]): 1.2; Tissue/Blood ratio (Rattus norvegicus [18]): 9.4; Tissue/Blood ratio (Rattus norvegicus [20]): 2.5; Tissue/Blood ratio (Rattus norvegicus [21]): 2.5; Tissue/Blood ratio (Rattus norvegicus [23]): 1.3; Tissue/Blood ratio (Rattus norvegicus [24]): 3.7; Tissue/Blood ratio (Rattus norvegicus [27]): 5.4; Tissue/Blood ratio (Rattus norvegicus [29]): 3.3; Tissue/Blood ratio (Rattus norvegicus [30]): 8; Tissue/Blood ratio (Rattus norvegicus [31]): 9; Tissue/Blood ratio (Rattus norvegicus [33]): 2.4
CCOC(=O)NC1CC[C@H]2[C@@H]3CCc4cc(O)ccc4[C@H]3CC[C@]12C (stereo partly drawn) | 6.5 | 5.1 | 14.3 | 0.9 | 7.8 | 3.6 | 3.2 | 3.1 | 6.1 | 1.3 | 4.5 | 9.4 | 1.6 | 2.3 | 21.6 | 7.4 | 4.2 | 12.8 | Ratio (Rattus norvegicus [35]): 6; Ratio (Rattus norvegicus [36]): 9.4; Ratio (Rattus norvegicus [37]): 6.2; Ratio (Rattus norvegicus [38]): 2.8; Ratio (Rattus norvegicus [39]): 9.1; Ratio (Rattus norvegicus [40]): 14.9; Ratio (Rattus norvegicus [41]): 18; Ratio (Rattus norvegicus [42]): 1.4; Ratio (Rattus norvegicus [43]): 9.1; Ratio (Rattus norvegicus [44]): 4.3; Ratio (Rattus norvegicus [45]): 1.8; Ratio (Rattus norvegicus [46]): 4.8; Ratio (Rattus norvegicus [21]): 3.7; Ratio (Rattus norvegicus [47]): 5.5; Ratio (Rattus norvegicus [48]): 2.7; Ratio (Rattus norvegicus [33]): 3.7
